Results from ChEMBL document CHEMBL1131025, “14-Desoxy analogues of naltrindole and 7-spiroindanyloxymorphone: the role of the 14-hydroxy group at delta opioid receptors” (J Med Chem, 1998).

How the values were obtained:
[1] = molecular target: Delta-type opioid receptor (Mus musculus) (UniProt P32300); test: Antagonistic activity expressed as IC50 ratio against DADLE-Opioid receptor delta 1 in smooth muscle preparations of mouse vas deferens(MVD); type: functional
How it was run: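 Electrically stimulated mouse vas deferens. The preparation was preincubated 15 min with test compound (100 nM) before challenge with the standard δ agonist DADLE. The ratio is DADLE IC50 with antagonist divided by control IC50 of DADLE alone (n ≥ 3).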

[2] = organism: Cavia porcellus; test: (§1) Agonist activity (ability to decrease the twitch height of the electrically stimulated smooth muscle) in electrically stimulated guinea pig ileum(GPI); type: functional, organism-based; conditions: Muscle tissue
How it was run: (§2)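 Electrically stimulated guinea pig ileum. Agonism read as a drop in twitch height. Compounds were first tested at 1 μM. Full agonists were then run at 4-6 concentrations to build a dose-response curve and give the IC50 for half-maximal response (n ≥ 3). Partial responders were reported as percent of maximal agonist response.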

[3] = organism: Mus musculus; test: Agonist vas deferens(MVD); type: functional
How it was run: as §2, with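 “mouse vas deferens.” for “guinea pig ileum.”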

[4] = organism: Cavia porcellus; test: Agonist activity (ability to decrease the twitch height of the electrically stimulated smooth muscle) in electrically stimulated guinea pig ileum (GPI); type: functional; how it was run: as §2
[5] = organism: Cavia porcellus; test: Antagonist potency (Ke) was evaluated in guinea pig ileum(GPI); type: functional
How it was run: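 Antagonist potency came from IC50-ratio tests in which smooth muscle was preincubated 15 min with antagonist before agonist challenge.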

[6] = molecular target: Kappa-type opioid receptor (Cavia porcellus) (UniProt P41144); test: Antagonistic activity expressed as IC50 ratio against ethylketazocine (EK) Opioid receptor kappa 1 in smooth muscle preparations; type: functional
How it was run: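 Electrically stimulated guinea pig ileum. The preparation was preincubated 15 min with test compound (100 nM) before challenge with a standard agonist: morphine for μ, ethylketazocine for κ. The ratio is agonist IC50 with antagonist divided by control IC50 of agonist alone (n ≥ 3).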

[7] = organism: Cavia porcellus; test: as §1; type: functional, Muscle tissue; how it was run: as §2

Sequence of Delta-type opioid receptor (Mus musculus) (P32300 whole entry): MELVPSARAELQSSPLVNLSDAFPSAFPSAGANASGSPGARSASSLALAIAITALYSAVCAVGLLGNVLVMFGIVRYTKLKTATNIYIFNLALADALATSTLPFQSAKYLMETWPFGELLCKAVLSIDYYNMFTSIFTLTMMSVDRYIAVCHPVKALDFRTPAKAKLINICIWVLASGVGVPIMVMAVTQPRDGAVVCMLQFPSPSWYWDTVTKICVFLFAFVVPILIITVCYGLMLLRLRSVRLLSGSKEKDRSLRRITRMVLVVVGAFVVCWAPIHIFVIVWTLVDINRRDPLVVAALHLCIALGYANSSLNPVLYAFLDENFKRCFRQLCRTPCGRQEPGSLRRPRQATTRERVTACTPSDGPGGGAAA
Sequence of Kappa-type opioid receptor (Cavia porcellus) (P41144 whole entry): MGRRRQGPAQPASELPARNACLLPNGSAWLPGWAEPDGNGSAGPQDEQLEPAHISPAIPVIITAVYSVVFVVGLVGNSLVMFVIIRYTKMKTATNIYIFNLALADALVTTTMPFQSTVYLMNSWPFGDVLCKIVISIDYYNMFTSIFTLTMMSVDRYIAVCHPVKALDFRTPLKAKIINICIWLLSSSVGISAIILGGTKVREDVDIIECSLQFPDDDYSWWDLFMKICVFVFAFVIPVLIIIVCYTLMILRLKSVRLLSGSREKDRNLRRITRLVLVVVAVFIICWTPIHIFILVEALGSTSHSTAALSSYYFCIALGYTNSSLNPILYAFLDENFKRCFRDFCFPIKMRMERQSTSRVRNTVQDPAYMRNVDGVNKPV

CN1CCC23c4c5ccc(O)c4O[C@H]2C(=O)C2(Cc4ccccc4C2)CC3C1C5 (some centres not stated)
IC50 ratio [1]: 0.85 | IC50 [2]: 153 nM | Max response [3]: 58.6%

Oc1ccc2c3c1O[C@H]1c4[nH]c5ccccc5c4CC4C(C2)N(CC2CC2)CCC341 (some centres not stated)
IC50 ratio [1]: 34.6 | Max response [4]: 16.85% | Ke [5]: 2.98 | IC50 ratio [6]: 1.64 | Max response [3]: 22.6%

CN1CC[C@]23c4c5ccc(O)c4O[C@H]2C(=O)C2(Cc4ccccc4C2)C[C@@]3(O)[C@H]1C5 [SPIROINDANYLOXYMORPHONE]
Max response [7]: 55% | IC50 ratio [6]: 1

Oc1ccc2c3c1O[C@H]1c4[nH]c5ccccc5c4C[C@@]4(O)[C@@H](C2)N(CC2CC2)CC[C@]314 [NALTRINDOLE]
Max response [7]: 7.6% | Max response [3]: 37.1%
